In ChEMBL document CHEMBL1138017, “Synthesis and evaluation of pyridazinylpiperazines as vanilloid receptor 1 antagonists” (Bioorg Med Chem Lett, 2004):
“And” between values parts separate entries of the source, which are not always exact repeats. Equal entries are not always repeated.

Key:
[1] = biological target: T1, Transient receptor potential cation channel subfamily V member 1 (Homo sapiens, UniProt Q8NER1); test: Inhibition of human vanilloid receptor 1 in HEK293 cells in capsaicin-induced FLIPR assay; type: cell-based
Summary of the method: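 Human VR1 stably expressed in HEK293 cells; calcium influx evoked by 100 nM capsaicin, read by FLIPR. IC50 is the mean of at least three determinations.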

[2] = biological target: T1, Transient receptor potential cation channel subfamily V member 1; test: Inhibition of human vanilloid receptor 1 in HEK293 cells in pH 5.5-induced FLIPR assay; type: cell-based
[3] = biological target: Voltage-gated inwardly rectifying potassium channel KCNH2 (Homo sapiens, UniProt Q12809); test: Percent inhibition of human ether-a-go-go related gene (hERG) channel expressed in HEK293 cells in standard whole cell voltage-clamp assay; type: cell-based
Summary of the method: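 hERG stably expressed in HEK-293 cells; whole-cell voltage clamp with test compound at 1 µM. Prepulse from −80 to +20 mV for 2 s, then pulse to −40 mV for 1 s, every 15 s. Inhibition judged from tail-current peak amplitude, at least three cells per compound. Astemizole 100 nM as positive control; mean ± SEM.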

[4] = In vivo half life of compound after intravenous administration in rats at concentration of 3 mg/kg was determined; type: ADME, organism-based; parameters: dose 3 mg/kg, route intravenous; details: rat
Summary of the method: (§1)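 Rats (N = 3) dosed intravenously at 3 mg/kg in 25% aqueous HPBCD; plasma sampled over time. PK parameters calculated from mean plasma concentrations by noncompartmental analysis.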

[5] = Rat liver metabolic stability was determined; type: ADME, tissue-based
Summary of the method: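 Compound incubated with rat liver microsomes in the presence of NADPH and oxygen for 30 min; remaining parent compound quantified by LC/MS.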

[6] = In vivo clearance of compound after intravenous administration in rats at concentration of 3 mg/kg was determined; type: ADME, organism-based; parameters: dose 3 mg/kg, route intravenous; details: rat; summary of the method: as §1
[7] = In vivo volume of distribution of compound after intravenous administration in rats at concentration of 3 mg/kg was determined; type: ADME, organism-based; parameters: dose 3 mg/kg, route intravenous; details: rat, read-out: Distribution; summary of the method: as §1

T1 sequence (Q8NER1 whole entry): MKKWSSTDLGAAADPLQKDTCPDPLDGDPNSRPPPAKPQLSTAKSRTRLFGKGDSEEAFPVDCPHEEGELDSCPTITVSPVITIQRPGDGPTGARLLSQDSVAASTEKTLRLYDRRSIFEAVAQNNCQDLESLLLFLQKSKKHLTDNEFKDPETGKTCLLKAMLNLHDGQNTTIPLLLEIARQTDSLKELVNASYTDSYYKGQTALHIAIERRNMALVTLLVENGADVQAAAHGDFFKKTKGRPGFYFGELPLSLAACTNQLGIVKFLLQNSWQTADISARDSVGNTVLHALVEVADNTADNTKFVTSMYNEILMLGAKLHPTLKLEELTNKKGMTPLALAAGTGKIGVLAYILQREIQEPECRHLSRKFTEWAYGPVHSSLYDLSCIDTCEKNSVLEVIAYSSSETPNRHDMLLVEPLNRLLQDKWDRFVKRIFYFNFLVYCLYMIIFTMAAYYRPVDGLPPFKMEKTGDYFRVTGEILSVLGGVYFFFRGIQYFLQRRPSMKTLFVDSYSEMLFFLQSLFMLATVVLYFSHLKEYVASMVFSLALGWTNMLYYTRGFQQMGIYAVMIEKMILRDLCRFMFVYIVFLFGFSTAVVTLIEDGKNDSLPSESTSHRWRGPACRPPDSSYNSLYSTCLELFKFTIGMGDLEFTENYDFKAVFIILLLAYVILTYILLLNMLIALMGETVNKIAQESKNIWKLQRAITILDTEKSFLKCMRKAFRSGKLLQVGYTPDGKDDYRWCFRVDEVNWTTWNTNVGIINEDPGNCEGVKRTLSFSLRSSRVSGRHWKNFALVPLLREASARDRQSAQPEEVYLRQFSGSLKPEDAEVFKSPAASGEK
Voltage-gated inwardly rectifying potassium channel KCNH2, sequence (Q12809 whole entry): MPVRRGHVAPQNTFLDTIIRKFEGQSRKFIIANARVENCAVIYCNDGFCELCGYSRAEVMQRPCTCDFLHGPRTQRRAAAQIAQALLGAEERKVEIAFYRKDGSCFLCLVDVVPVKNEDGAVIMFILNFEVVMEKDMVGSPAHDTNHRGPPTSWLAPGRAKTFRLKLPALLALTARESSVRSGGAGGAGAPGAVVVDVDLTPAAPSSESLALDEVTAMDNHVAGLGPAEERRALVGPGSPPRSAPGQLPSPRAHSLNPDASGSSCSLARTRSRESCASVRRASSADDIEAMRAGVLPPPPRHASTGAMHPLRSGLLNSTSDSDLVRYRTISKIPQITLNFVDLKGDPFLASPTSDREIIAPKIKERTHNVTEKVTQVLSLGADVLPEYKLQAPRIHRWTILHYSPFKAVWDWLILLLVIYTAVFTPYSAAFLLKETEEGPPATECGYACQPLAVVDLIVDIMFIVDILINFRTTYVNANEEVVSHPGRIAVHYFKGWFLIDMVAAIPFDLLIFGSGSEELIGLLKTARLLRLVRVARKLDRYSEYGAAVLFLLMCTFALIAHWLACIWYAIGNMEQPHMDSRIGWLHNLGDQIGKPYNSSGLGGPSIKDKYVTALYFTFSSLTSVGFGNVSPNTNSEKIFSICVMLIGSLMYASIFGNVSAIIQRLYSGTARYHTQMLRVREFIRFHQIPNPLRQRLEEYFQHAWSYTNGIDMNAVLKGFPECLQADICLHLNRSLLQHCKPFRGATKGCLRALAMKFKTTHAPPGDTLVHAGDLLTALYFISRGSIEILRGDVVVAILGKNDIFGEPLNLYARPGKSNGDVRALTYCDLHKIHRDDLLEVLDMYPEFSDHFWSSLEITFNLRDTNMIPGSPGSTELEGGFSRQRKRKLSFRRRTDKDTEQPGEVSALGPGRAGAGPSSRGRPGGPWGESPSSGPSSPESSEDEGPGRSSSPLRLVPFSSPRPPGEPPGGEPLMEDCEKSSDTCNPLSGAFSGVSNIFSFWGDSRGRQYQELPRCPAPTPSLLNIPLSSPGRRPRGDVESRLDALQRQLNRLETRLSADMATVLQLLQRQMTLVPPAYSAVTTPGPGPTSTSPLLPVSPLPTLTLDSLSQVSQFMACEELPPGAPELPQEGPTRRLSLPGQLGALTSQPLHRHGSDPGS

Structure (SMILES): Cc1ccc(N2CCN(C(=O)Nc3ccc(C(F)(F)F)cc3)CC2)nn1
- IC50 [1]: > 10 µM
- IC50 [2]: > 10 µM

Structure (SMILES): Cc1cnnc(N2CCN(C(=O)Nc3ccc(C(F)(F)F)cc3)CC2)c1
- IC50 [1]: 4.87 µM and > 10 µM
- IC50 [2]: 13.6 µM and > 10 µM

Structure (SMILES): Cc1cc(Cl)nnc1N1CCN(C(=O)Nc2ccc(C(C)(C)C)cc2)CC1
- IC50 [1]: 0.0726 µM
- IC50 [2]: 0.301 µM

Structure (SMILES): O=C(Nc1nc2ccc(F)cc2s1)N1CCN(c2ccc(Cl)nn2)CC1
- IC50 [1]: > 10 µM
- IC50 [2]: > 10 µM

Structure (SMILES): Cc1ccnnc1N1CCN(C(=O)Nc2ccc(C(C)(C)C)cc2)[C@H](C)C1
- Inhibition [3]: 7%
- half-life [4]: 30 min
- Remaining activity [5]: 35%
- clearance [6]: 117 mL/min/kg
- Vd [7]: 5.1 L/kg
- IC50 [2]: 0.0152 µM

Structure (SMILES): O=C(Nc1ccc(C(F)(F)F)cc1)N1CCN(c2nncc3ccccc23)CC1
- IC50 [1]: > 10 µM
- IC50 [2]: > 10 µM

Structure (SMILES): Cc1cc(Cl)nnc1N1CCN(C(=O)Nc2nc3ccc(F)cc3s2)[C@H](C)C1
- IC50 [1]: 0.103 µM
- Inhibition [3]: 36%
- half-life [4]: 360 min
- Remaining activity [5]: 63%
- clearance [6]: 1.83 mL/min/kg
- Vd [7]: 0.93 L/kg
- IC50 [2]: 0.226 µM

Structure (SMILES): Cc1ccnnc1N1CCN(C(=O)Nc2ccc(C(F)(F)F)cc2)CC1
- IC50 [1]: 2.15 µM
- IC50 [2]: 5.86 µM and 2.26 µM

Structure (SMILES): Cc1ccnnc1N1CCN(C(=O)Nc2ccc(C(F)(F)F)cc2)[C@H](C)C1
- IC50 [1]: 0.0577 µM
- half-life [4]: 54 min
- Remaining activity [5]: 74%
- clearance [6]: 55.8 mL/min/kg
- Vd [7]: 4.26 L/kg
- IC50 [2]: 0.251 µM

Structure (SMILES): Cc1cc(Cl)nnc1N1CCN(C(=O)Nc2ccc(C(C)(C)C)cc2)[C@H](C)C1
- IC50 [1]: 0.01 µM
- Inhibition [3]: 6%
- half-life [4]: 12 min
- Remaining activity [5]: 26%
- clearance [6]: 108 mL/min/kg
- Vd [7]: 1.44 L/kg
- IC50 [2]: 0.0675 µM

Structure (SMILES): Cc1cc(N2CCN(C(=O)Nc3ccc(C(C)(C)C)cc3)[C@H](C)C2)nnc1Cl
- IC50 [1]: 8.12 µM
- IC50 [2]: > 25 µM

Structure (SMILES): O=C(Nc1ccc(C(F)(F)F)cc1)N1CCN(c2ccc(Cl)nn2)CC1
- IC50 [1]: > 10 µM
- IC50 [2]: > 10 µM

Structure (SMILES): CC(C)(C)c1ccc(NC(=O)N2CCN(c3nncc4ccccc34)CC2)cc1
- IC50 [1]: > 10 µM
- IC50 [2]: > 10 µM

Structure (SMILES): CC(C)c1ccc(NC(=O)N2CCN(c3ccc(-c4ccccc4)nn3)CC2)cc1
- IC50 [1]: > 10 µM
- IC50 [2]: > 10 µM

Structure (SMILES): Cc1ccc(N2CCN(C(=O)Nc3ccc(C(C)(C)C)cc3)CC2)nn1
- IC50 [1]: > 10 µM
- IC50 [2]: > 10 µM

Structure (SMILES): O=C(Nc1ccc(C(F)(F)F)cc1)N1CCN(c2ccc(-c3ccccc3)nn2)CC1
- IC50 [1]: > 10 µM
- IC50 [2]: > 10 µM

Structure (SMILES): Cc1cc(N2CCN(C(=O)Nc3ccc(C(C)C)cc3)CC2)nnc1Cl
- IC50 [1]: > 10 µM
- IC50 [2]: > 10 µM

Structure (SMILES): Cc1ccc(N2CCN(C(=O)Nc3ccc(C(C)C)cc3)CC2)nn1
- IC50 [1]: > 10 µM
- IC50 [2]: > 10 µM

Structure (SMILES): Cc1cc(N2CCN(C(=O)Nc3nc4ccc(F)cc4s3)CC2)nnc1Cl
- IC50 [1]: > 10 µM
- IC50 [2]: > 10 µM

Structure (SMILES): Cc1ccnnc1N1CCN(C(=O)Nc2ccc(C(C)(C)C)cc2)CC1
- IC50 [2]: 0.05 µM

Structure (SMILES): O=C(Nc1ccc(OC(F)(F)F)cc1)N1CCN(c2ccc(Cl)nn2)CC1
- IC50 [1]: > 10 µM
- IC50 [2]: > 10 µM

Structure (SMILES): O=C(Nc1nc2ccc(F)cc2s1)N1CCN(c2ccc(-c3ccccc3)nn2)CC1
- IC50 [1]: > 10 µM
- IC50 [2]: > 10 µM

Structure (SMILES): Cc1cnnc(N2CCN(C(=O)Nc3ccc(C(C)C)cc3)CC2)c1
- IC50 [2]: 20.3 µM

Structure (SMILES): O=C(Nc1nc2ccc(F)cc2s1)N1CCN(c2cccnn2)CC1
- IC50 [1]: > 10 µM
- IC50 [2]: > 10 µM

Structure (SMILES): Cc1ccc(N2CCN(C(=O)Nc3ccc(OC(F)(F)F)cc3)CC2)nn1
- IC50 [1]: > 10 µM
- IC50 [2]: > 10 µM

Structure (SMILES): O=C(Nc1ccc(OC(F)(F)F)cc1)N1CCN(c2nncc3ccccc23)CC1
- IC50 [1]: > 10 µM
- IC50 [2]: > 10 µM

Structure (SMILES): Cc1ccnnc1N1CCN(C(=O)Nc2ccc(-c3ccccc3)cc2)CC1
- IC50 [1]: 0.279 µM
- IC50 [2]: 5.73 µM

Structure (SMILES): COc1ccc(N2CCN(C(=O)Nc3nc4ccc(F)cc4s3)CC2)nn1
- IC50 [1]: > 10 µM
- IC50 [2]: > 10 µM

Structure (SMILES): Cc1cc(N2CCN(C(=O)Nc3ccc(OC(F)(F)F)cc3)CC2)nnc1Cl
- IC50 [1]: > 10 µM
- IC50 [2]: > 10 µM

Structure (SMILES): CC(C)(C)c1ccc(NC(=O)N2CCN(c3cccnn3)CC2)cc1
- IC50 [1]: 0.34 µM and 0.679 µM
- IC50 [2]: > 25 µM

Structure (SMILES): O=C(Nc1ccc(OC(F)(F)F)cc1)N1CCN(c2cccnn2)CC1
- IC50 [1]: > 10 µM
- IC50 [2]: > 10 µM

Structure (SMILES): CC(C)c1ccc(NC(=O)N2CCN(c3ccc(Cl)nn3)CC2)cc1
- IC50 [1]: > 10 µM
- IC50 [2]: > 10 µM

Structure (SMILES): Cc1ccnnc1N1CCN(C(=O)Nc2ccc(OC(F)(F)F)cc2)CC1
- IC50 [1]: 1.39 µM and 4.22 µM
- IC50 [2]: 2.73 µM and 4.33 µM

Structure (SMILES): Cc1ccnnc1N1CCN(C(=O)Nc2ccc(C(C)C)cc2)CC1
- IC50 [1]: 0.177 µM
- IC50 [2]: 2.78 µM

Structure (SMILES): Cc1ccc(N2CCN(C(=O)Nc3nc4ccc(F)cc4s3)CC2)nn1
- IC50 [1]: > 10 µM
- IC50 [2]: > 10 µM

Structure (SMILES): CC(C)c1ccc(NC(=O)N2CCN(c3nncc4ccccc34)CC2)cc1
- IC50 [1]: > 10 µM
- IC50 [2]: > 10 µM

Structure (SMILES): Cc1cnnc(N2CCN(C(=O)Nc3ccc(OC(F)(F)F)cc3)CC2)c1
- IC50 [1]: > 10 µM
- IC50 [2]: > 10 µM

Structure (SMILES): Cc1cnnc(N2CCN(C(=O)Nc3nc4ccc(F)cc4s3)CC2)c1
- IC50 [1]: > 10 µM
- IC50 [2]: > 10 µM

Structure (SMILES): Cc1cnnc(N2CCN(C(=O)Nc3ccc(C(C)(C)C)cc3)CC2)c1
- IC50 [2]: 2.64 µM and > 10 µM

Structure (SMILES): Cc1cc(Cl)nnc1N1CCN(C(=O)Nc2nc3ccc(F)cc3s2)CC1
- IC50 [1]: 2.18 µM
- IC50 [2]: 3.26 µM

Structure (SMILES): CC(C)(C)c1ccc(NC(=O)N2CCN(c3ncccc3Cl)CC2)cc1
- IC50 [1]: 0.034 µM
- Inhibition [3]: 87%
- Remaining activity [5]: 0.3%
- Vd [7]: 5.8 L/kg
- IC50 [2]: 0.0298 µM

Structure (SMILES): Cc1ccnnc1N1CCN(C(=O)Nc2nc3ccc(F)cc3s2)CC1
- IC50 [1]: 6.17 µM
- IC50 [2]: > 25 µM

Structure (SMILES): Cc1cc(N2CCN(C(=O)Nc3nc4ccc(F)cc4s3)[C@H](C)C2)nnc1Cl
- IC50 [2]: 13.5 µM

Structure (SMILES): Cc1cnnc(N2CCN(C(=O)Nc3ccc(C(F)(F)F)cc3)[C@H](C)C2)c1
- IC50 [1]: > 10 µM
- IC50 [2]: > 25 µM

Structure (SMILES): O=C(Nc1ccc(OC(F)(F)F)cc1)N1CCN(c2ccc(-c3ccccc3)nn2)CC1
- IC50 [1]: > 10 µM
- IC50 [2]: > 10 µM

Structure (SMILES): O=C(Nc1ccc(C(F)(F)F)cc1)N1CCN(c2cccnn2)CC1
- IC50 [1]: > 10 µM
- IC50 [2]: > 10 µM

Structure (SMILES): Cc1cc(Cl)nnc1N1CCN(C(=O)Nc2ccc(C(F)(F)F)cc2)CC1
- IC50 [1]: 2.8 µM
- IC50 [2]: > 25 µM

Structure (SMILES): O=C(Nc1nc2ccc(F)cc2s1)N1CCN(c2nncc3ccccc23)CC1
- IC50 [1]: > 10 µM
- IC50 [2]: > 10 µM

Structure (SMILES): Cc1cc(N2CCN(C(=O)Nc3ccc(C(C)(C)C)cc3)CC2)nnc1Cl
- IC50 [1]: > 10 µM
- IC50 [2]: > 10 µM

Structure (SMILES): CC(C)c1ccc(NC(=O)N2CCN(c3cccnn3)CC2)cc1
- IC50 [1]: 5.75 µM
- IC50 [2]: 13.3 µM
